Measured values collected from several papers.
Each line is one published result; the experiments were not run side by side. pIC50, pKi: −log10 of the molar value.
NEU1: Sialidase-1 (NEU1, Homo sapiens, UniProt Q99519)
CTSL: Procathepsin L (CTSL, Homo sapiens, UniProt P07711)
P4HB: Protein disulfide-isomerase (P4HB, Homo sapiens, UniProt P07237)

| SMILES | target | read-out | action | method | quantity | result |
| --- | --- | --- | --- | --- | --- | --- |
| [Cl][Cd][Cl] | Voltage-dependent P/Q-type calcium channel subunit alpha-1A (Homo sapiens, UniProt O00555) | ion current | inhibitor | patch clamp | pIC50 | 5.38 |
| CC(C)(C)CC(=O)N[C@H]1[C@H]([C@H](O)[C@H](O)CO)OC(C(=O)O)=C[C@@H]1O | NEU1 | enzyme activity | inhibitor |  | pIC50 | 3.80 |
| CS(=O)(=O)N[C@@H](CCC(N)=O)C(=O)N[C@@H](Cc1ccccc1)C(=O)N[C@@H](CCCNC(=N)N)C(=O)c1nccs1 | CTSL | cell-free assay |  |  | pKi | < 5.00 |
| O=C(O)C1=C[C@H](O)[C@@H](n2cc(-c3ccc(-c4ccccc4)cc3)nn2)[C@H]([C@H](O)[C@H](O)CO)O1 | NEU1 | enzyme activity | inhibitor |  | pIC50 | < 3.30 |
| O=C(O)c1cc(O)c(O)c(O)c1 | P4HB | enzyme activity | inhibitor | fluorescence | pIC50 | < 3.30 |
| OB1OCc2cc(F)ccc21 | blaNDM-5 (Escherichia coli, UniProt G3K399) | enzyme activity | inhibitor |  | pIC50 | 4.71 |
| O=C(O[C@@H]1Cc2c(O)cc(O)cc2O[C@H]1c1ccc(O)c(O)c1)c1cc(O)c(O)c(O)c1 | P4HB | enzyme activity | inhibitor | fluorescence | pIC50 | < 4.70 |
| COCCC(=O)N[C@@H](CCC(N)=O)C(=O)N[C@@H](Cc1ccccc1)C(=O)N[C@@H](CCCNC(=N)N)C(=O)c1nc2ccccc2s1 | CTSL | cell-free assay |  |  | pKi | < 5.00 |
